Source: PubChem (Broad Institute)
ERAP1 inh – inhibitors of human ERAP1 aminopeptidase | Q9NZ08 | 0.15% of 340,000 active | recombinant ERAP1, Leu-AMC fluorescence, 60 min | inhibition, % at 10.7 µM | AID 652197;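 active = mean replicate inhibition of at least 30%, or all replicates individually reaching that 30% level; inactive = mean below 30% and not every replicate reaching it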
Ecoli rRNA inh – inhibitors of bacterial rRNA selective over humanized ribosomes; GFP signal change (wild-type ribosome), % (test concentration not listed); 1.6% of 350,000 active; E. coli WT GFP vs humanized-ribosome RFP mutants, fluorescence, 24 h; active compounds read low; DMSO median 0, no signal -100; AID 720706;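 active = significant combined selectivity score with lowered wild-type GFP, culture density cut under 30%, mutant RFP and density less affected; inactive = any of these conditions unmet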
F508del corr – correctors of CFTR F508del function in bronchial epithelial cells; 0.36% of 350,000 active; activity (quench increase), % at 7.58 µM; AID 720511; CFBE cells, YFP halide quenching; stimulated with forskolin plus potentiator P3; % fluorescence drop versus neutral controls;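 active = mean added fluorescence quench of at least 8% versus neutral control, with both replicates also reaching 8%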;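 also: cells transiently co-express mutant CFTR-F508del with the halide-sensitive YFP; corrector assay measuring rescue of mutant channel to the surface after 24 h compound exposure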
SIRT5 inh – blocks human SIRT5 desuccinylation of peptide; Q9NXA8; Purified SirT5, succinyl-peptide AMC, trypsin-coupled fluorescence; inhibition, % at 15 µM; 1.1% of 330,000 active; AID 652115; in the data active = inhibition above about 15%
S100A4 MyoIIA – blocks human S100A4 binding to myosin IIA peptide; S100A4/TAMRA-MyoIIA peptide fluorescence polarization; P26447; 0.14% of 360,000 active; inhibition, % at 10.7 µM;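 active = mean inhibition of at least 70% across replicates, with every replicate also reaching that level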
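Material: S100A4 monomer protein | Medium: HEPES pH 7.2 with CaCl2, KCl, NaCl, DTT, Triton | Reagent: Labelled myosin peptide probe, 5 nM | Doses: One dose per compound | Times: 5 min incubation before reading | Benchmarks: Neutral control DMSO, positive control TFP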
Hits are given with their value. A selection: hits, their analogues and other compounds. The true share with any hit is near 3.1%.

For CCCOC(c1ccccc1)(c1ccccc1)C(Oc1nc(C)cc(C)n1)C(=O)O (stereo not given) the results were ERAP1 inh inactive, Ecoli rRNA inh -19.2, F508del corr inactive, SIRT5 inh inactive and S100A4 MyoIIA inactive.
Screening O=C(C[C@H]1CC[C@H]2[C@@H](COC[C@@H](O)CN2Cc2ccccc2F)O1)N[C@@H]1CCN(Cc2ccccc2)C1 returned ERAP1 inh inactive, Ecoli rRNA inh inactive, F508del corr inactive, SIRT5 inh inactive and S100A4 MyoIIA inactive.
`CCN(CC(=O)Nc1c(F)cccc1F)C(=O)C1CC1` gave ERAP1 inh inactive, Ecoli rRNA inh inactive, F508del corr 8.4, SIRT5 inh inactive and S100A4 MyoIIA inactive.
`C[C@H](CO)N1C[C@H](C)[C@H](CN(C)Cc2ccc(C(F)(F)F)cc2)Oc2c(NC(=O)c3nc4ccccc4s3)cccc2C1=O` gave ERAP1 inh inactive, Ecoli rRNA inh inactive, F508del corr inactive, SIRT5 inh 28 and S100A4 MyoIIA inactive.
For C[C@@H]1CN([C@@H](C)CO)C(=O)Cc2cc(NC(=O)C3CCCCC3)ccc2O[C@H]1CN(C)Cc1ccccc1 the results were ERAP1 inh inactive, Ecoli rRNA inh inactive, F508del corr inactive, SIRT5 inh inactive and S100A4 MyoIIA inactive.
For CNC(=S)N/N=C/c1ccc(-c2cccc(C(=O)O)c2)o1 the results were ERAP1 inh inactive, Ecoli rRNA inh inactive, F508del corr inactive and S100A4 MyoIIA inactive.
`Cc1ncc(CO)c(/C=N/Nc2ccc(C(F)(F)F)cn2)c1O` gave ERAP1 inh inactive, Ecoli rRNA inh inactive, F508del corr 12, SIRT5 inh inactive and S100A4 MyoIIA inactive.
CO[C@@H]1CN(C)C(=O)c2ccc(NC(=O)C3CCOCC3)cc2OC[C@@H](C)N(C)C[C@H]1C was read as Ecoli rRNA inh inactive and F508del corr inactive.
`COc1ccc(S(=O)(=O)Nc2ccc3c(c2)OC[C@H](C)NC[C@@H](C)[C@H](OC)CN(C)C3=O)cc1` gave ERAP1 inh inactive, Ecoli rRNA inh inactive, F508del corr inactive, SIRT5 inh inactive and S100A4 MyoIIA inactive.
For COc1ccc(NC(=S)N(CCN2CCOCC2)C2CCN(C(C)=O)CC2)cc1Cl the results were Ecoli rRNA inh inactive, F508del corr inactive, SIRT5 inh inactive and S100A4 MyoIIA inactive.
CC1=CC(C)(C)[N+](C)=CN1c1ccccc1 was read as ERAP1 inh 51.2, Ecoli rRNA inh inactive, F508del corr inactive and S100A4 MyoIIA inactive.
For O=C(OCc1cn([C@H]2C[C@H](c3ccc(Cl)cc3)N(Cc3cccs3)C[C@@H]2O)nn1)c1ccccc1 the results were ERAP1 inh inactive, Ecoli rRNA inh -5.0, F508del corr inactive, SIRT5 inh inactive and S100A4 MyoIIA inactive.
Screening CCC(=O)N(C)C[C@H]1Oc2cc(-c3ccc(F)cc3)ccc2S(=O)(=O)N([C@H](C)CO)C[C@@H]1C returned ERAP1 inh inactive, Ecoli rRNA inh inactive, F508del corr inactive, SIRT5 inh inactive and S100A4 MyoIIA inactive.
For O=C1CSc2ccc(S(=O)(=O)NCc3ccc(Cl)cc3)cc2N1 the results were ERAP1 inh inactive, Ecoli rRNA inh -29.9, F508del corr inactive, SIRT5 inh inactive and S100A4 MyoIIA inactive.
O=C(c1ccccc1)N1[C@H](CO)[C@H](c2ccccc2)C12CN(CCC(F)(F)F)C2 was read as ERAP1 inh inactive, Ecoli rRNA inh inactive, F508del corr inactive, SIRT5 inh inactive and S100A4 MyoIIA inactive.
CCC(=O)Nc1ccc2c(c1)C(=O)N(C)C[C@H](OC)[C@@H](C)CN(Cc1ccccc1C(=O)O)[C@H](C)CO2 was read as ERAP1 inh inactive, Ecoli rRNA inh inactive, F508del corr inactive, SIRT5 inh inactive and S100A4 MyoIIA inactive.
Screening CNC(=O)C[C@@H]1CC[C@@H]2[C@@H](COc3ccc(NC(=O)NC(C)C)cc3C(=O)N2C)O1 returned Ecoli rRNA inh inactive and F508del corr inactive.
`CC(C)CC#Cc1ccc2c(c1)O[C@@H](CN(C)C(=O)c1cccc(F)c1)[C@H](C)CN([C@H](C)CO)S2(=O)=O` gave ERAP1 inh inactive, Ecoli rRNA inh inactive, F508del corr inactive, SIRT5 inh 16 and S100A4 MyoIIA inactive.
Screening C=CCNC(=S)N1CCc2c([nH]c3ccccc23)C1C (stereo not given) returned ERAP1 inh inactive, Ecoli rRNA inh -33, F508del corr inactive, SIRT5 inh inactive and S100A4 MyoIIA inactive.
For CCCNC(=O)N[C@@H]1C=C[C@H](CC(=O)NCCc2ccccc2)O[C@@H]1CO the results were Ecoli rRNA inh inactive and F508del corr inactive.
For OC[C@@H]1[C@H](c2ccc(-c3cccnc3)cc2)[C@H]2CN(CC3CCOCC3)CCCCN12 the results were ERAP1 inh inactive, F508del corr inactive and S100A4 MyoIIA inactive.
COc1cccc(CNC(=O)C2CCCN(c3cnccn3)C2)c1 (stereo not given) was read as ERAP1 inh inactive, Ecoli rRNA inh inactive, F508del corr inactive, SIRT5 inh inactive and S100A4 MyoIIA inactive.
For COc1cccc(CNC(=O)CCn2ccc3cc(S(=O)(=O)N4CCCC4)ccc32)c1 the results were ERAP1 inh inactive, Ecoli rRNA inh inactive, F508del corr inactive, SIRT5 inh inactive and S100A4 MyoIIA inactive.
Screening O=C(N[C@H]1CC[C@@H](CC(=O)N2CCCCC2)O[C@H]1CO)c1cccc(F)c1 returned ERAP1 inh inactive, Ecoli rRNA inh inactive, F508del corr inactive, SIRT5 inh inactive and S100A4 MyoIIA inactive.
Screening COC(=O)N/N=C/c1cn(Cc2c(Cl)cccc2Cl)c2ccccc12 returned ERAP1 inh inactive, Ecoli rRNA inh inactive, F508del corr inactive, SIRT5 inh inactive and S100A4 MyoIIA inactive.
`CCc1cccc(NC(=O)Cn2c3[n+](c4ccc(C(F)(F)F)cc42)CCCCC3)c1` gave ERAP1 inh inactive, Ecoli rRNA inh -45, F508del corr inactive, SIRT5 inh inactive and S100A4 MyoIIA inactive.
Nc1ccc(Nc2ccccc2)c(S(=O)(=O)O)c1 was read as ERAP1 inh inactive, Ecoli rRNA inh inactive, F508del corr inactive, SIRT5 inh 55 and S100A4 MyoIIA inactive.
For O=C(CCCN1C(=O)/C(=C\c2ccco2)SC1=S)Nc1ccc(O)cc1C(=O)O the results were ERAP1 inh inactive, Ecoli rRNA inh inactive, F508del corr inactive, SIRT5 inh 39.9 and S100A4 MyoIIA inactive.
Screening O=C(NNc1ccccc1)C(CCO)C(=O)NNc1ccccc1 returned ERAP1 inh inactive, Ecoli rRNA inh inactive, F508del corr inactive, SIRT5 inh 112 and S100A4 MyoIIA inactive.
